In ChEMBL document CHEMBL1141056, “Aqua mediated synthesis of substituted 2-amino-4H-chromenes and in vitro study as antibacterial agents” (Bioorg Med Chem Lett, 2005):

Experiments:
Type in all cases: functional, organism-based
Escherichia coli [1] = assay: Antibacterial activity against Escherichia coli (ATCC 25922) at concentration 32.0 uM/ml in dimethylformamide, + = resistant
Method in brief: (§1)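 Broth microdilution MIC per NCCLS standard protocol. Compounds dissolved in DMF and doubling-diluted in Mueller Hinton broth across 0.5–128 µg/ml; ampicillin run alongside. Inoculum adjusted to McFarland 0.5 and diluted to approx. 5×10^5 cfu/ml final per well. Plates held overnight at 37 °C. Growth scored per concentration: + resistant, − susceptible. Each plate carried broth+inoculum and broth-only control wells.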

Staphylococcus aureus [2] = assay: Antibacterial activity against Staphylococcus aureus (ATCC 25923) at concentration 32.0 uM/ml in dimethylformamide, + = resistant; method in brief: as §1
Escherichia coli [3] = assay: Antibacterial activity against Escherichia coli (ATCC 25922) at concentration 16.0 uM/ml in dimethylformamide, + = resistant; method in brief: as §1
Pseudomonas aeruginosa [4] = assay: Antibacterial activity against Pseudomonas aeruginosa (ATCC 27853) at concentration 0.5 uM/ml in dimethylformamide, + = resistant; method in brief: as §1
Pseudomonas aeruginosa [5] = assay: Antibacterial activity against Pseudomonas aeruginosa (ATCC 27853) at concentration 16.0 uM/ml in dimethylformamide, + = resistant; method in brief: as §1
Escherichia coli [6] = assay: Antibacterial activity against Escherichia coli (ATCC 25922) at concentration 2.0 uM/ml in dimethylformamide, + = resistant; method in brief: as §1
Staphylococcus aureus [7] = assay: Antibacterial activity against Staphylococcus aureus (ATCC 25923) at concentration 8.0 uM/ml in dimethylformamide, + = resistant; method in brief: as §1
Staphylococcus aureus [8] = assay: Antibacterial activity against Staphylococcus aureus (ATCC 25923) at concentration 2.0 uM/ml in dimethylformamide, + = resistant; method in brief: as §1
Staphylococcus aureus [9] = assay: Antibacterial activity against Staphylococcus aureus (ATCC 25923) at concentration 16.0 uM/ml in dimethylformamide, + = resistant; method in brief: as §1
Escherichia coli [10] = assay: Antibacterial activity against Escherichia coli (ATCC 25922) at concentration 8.0 uM/ml in dimethylformamide, + = resistant; method in brief: as §1
Escherichia coli [11] = assay: Antibacterial activity against Escherichia coli (ATCC 25922) at concentration 0.5 uM/ml in dimethylformamide, + = resistant; method in brief: as §1
Pseudomonas aeruginosa [12] = assay: Antibacterial activity against Pseudomonas aeruginosa (ATCC 27853) at concentration 8.0 uM/ml in dimethylformamide, + = resistant; method in brief: as §1
Escherichia coli [13] = assay: Antibacterial activity against Escherichia coli (ATCC 25922) at concentration 1.0 uM/ml in dimethylformamide, + = resistant; method in brief: as §1
Pseudomonas aeruginosa [14] = assay: Antibacterial activity against Pseudomonas aeruginosa (ATCC 27853) at concentration 2.0 uM/ml in dimethylformamide, + = resistant; method in brief: as §1
Staphylococcus aureus [15] = assay: Antibacterial activity against Staphylococcus aureus (ATCC 25923) at concentration 1.0 uM/ml in dimethylformamide, + = resistant; method in brief: as §1
Pseudomonas aeruginosa [16] = assay: Antibacterial activity against Pseudomonas aeruginosa (ATCC 27853) at concentration 32.0 uM/ml in dimethylformamide, + = resistant; method in brief: as §1
Escherichia coli [17] = assay: Antibacterial activity against Escherichia coli (ATCC 25922) at concentration 64.0 uM/ml in dimethylformamide, + = resistant; method in brief: as §1
Pseudomonas aeruginosa [18] = assay: Antibacterial activity against Pseudomonas aeruginosa (ATCC 27853) at concentration 1.0 uM/ml in dimethylformamide, + = resistant; method in brief: as §1
Staphylococcus aureus [19] = assay: Antibacterial activity against Staphylococcus aureus (ATCC 25923) at concentration 4.0 uM/ml in dimethylformamide, + = resistant; method in brief: as §1
Escherichia coli [20] = assay: Antibacterial activity against Escherichia coli (ATCC 25922) at concentration 4.0 uM/ml in dimethylformamide, + = resistant; method in brief: as §1
Pseudomonas aeruginosa [21] = assay: Antibacterial activity against Pseudomonas aeruginosa (ATCC 27853) at concentration 4.0 uM/ml in dimethylformamide, + = resistant; method in brief: as §1
Staphylococcus aureus [22] = assay: Antibacterial activity against Staphylococcus aureus (ATCC 25923) at concentration 64.0 uM/ml in dimethylformamide, + = resistant; method in brief: as §1
Staphylococcus aureus [23] = assay: Antibacterial activity against Staphylococcus aureus (ATCC 25923) at concentration 0.5 uM/ml in dimethylformamide, + = resistant; method in brief: as §1
Pseudomonas aeruginosa [24] = assay: Antibacterial activity against Pseudomonas aeruginosa (ATCC 27853) at concentration 64.0 uM/ml in dimethylformamide, + = resistant; method in brief: as §1
Staphylococcus aureus [25] = assay: Antibacterial activity against Staphylococcus aureus (ATCC 25923)i at concentration 32.0 uM/ml in dimethylformamide, + = resistant; method in brief: as §1

Measured: MIC

N#CC1=C(N)Oc2cc(O)ccc2C1c1ccc2c(c1)OCO2 (centres undefined)
not listed: Pseudomonas aeruginosa [24] | Staphylococcus aureus [25]
Resistant: all other assays above

N#CC1=C(N)Oc2cc(O)ccc2C1n1ccc2ccccc21 (centres undefined)
not listed: Pseudomonas aeruginosa [24] | Staphylococcus aureus [25]
Resistant: all other assays above

N#CC1=C(N)Oc2ccc3ccccc3c2C1c1ccc2c(c1)OCO2 (centres undefined)
not listed: Pseudomonas aeruginosa [24] | Staphylococcus aureus [25]
Resistant: all other assays above

N#CC1=C(N)Oc2ccc3ccccc3c2C1n1ccc2ccccc21 (centres undefined)
not listed: Pseudomonas aeruginosa [24] | Staphylococcus aureus [25]
Resistant: all other assays above

N#CC1=C(N)Oc2cc(O)ccc2C1c1cc2ccccc2nc1Cl (centres undefined)
not listed: Escherichia coli [17] | Pseudomonas aeruginosa [24] | Staphylococcus aureus [25]
Resistant: all other assays above

N#CC1=C(N)Oc2cc(O)ccc2C1c1ccccc1 (centres undefined)
not listed: Staphylococcus aureus [25]
Resistant: all other assays above

N#CC1=C(N)Oc2ccc3ccccc3c2C1c1ccccc1 (centres undefined)
not listed: Pseudomonas aeruginosa [24] | Staphylococcus aureus [25]
Resistant: all other assays above

N#CC1=C(N)Oc2ccc3ccccc3c2C1c1cc2ccccc2nc1Cl (centres undefined)
not listed: Staphylococcus aureus [2] | Staphylococcus aureus [22] | Pseudomonas aeruginosa [24]
Resistant: all other assays above

CC1(C)S[C@@H]2[C@H](NC(=O)[C@H](N)c3ccccc3)C(=O)N2[C@H]1C(=O)O
Resistant: Pseudomonas aeruginosa [4] | Escherichia coli [6] | Staphylococcus aureus [8] | Escherichia coli [11] | Escherichia coli [13] | Pseudomonas aeruginosa [14] | Staphylococcus aureus [15] | Pseudomonas aeruginosa [18] | Staphylococcus aureus [19] | Pseudomonas aeruginosa [21] | Staphylococcus aureus [23]
